Screens (PubChem)
Shown are actives, neighbours in structure and some others; about 3.5% of the full set was active somewhere.
RGS4 pot = RGS4 potentiation or activation; HEK293 M3R/inducible RGS4, carbachol calcium flux Fluo4; hits give low values; B-score at 10 µM; 0.92% of 310,000 active;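 active = B-score of the integrated calcium signal more than 4 SD below the library mean, with starting fluorescence not abnormally high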;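 note: negative B-score means reduced calcium response which marks RGS4 activation or potentiation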
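System – HEK293 FlpIn-TREx cells, stable M3R, doxycycline-inducible RGS4 · Reagent – ECmax carbachol challenge · Times – compound preincubation 20 min at room temperature before agonist · Technique – Fluo4 fluorescence kinetic imaging of calcium · Measure – B score of integrated Fluo4 ratio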
MrgX1 allo act = human MrgX1 positive allosteric modulation, primary screen | Q96LB2 | MrgX1-HEK293, Fluo-4 calcium flux, FDSS; hits give high values | B-score at 10 µM | 0.63% of 310,000 active;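 active = plate-corrected calcium response at least 3 library SD above typical, normal starting fluorescence, not activating the receptor alone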;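 note: compound read alongside a low EC10 to EC30 dose of BAM8-22 agonist; peak minus trough fluorescence over baseline measured at the second addition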
Target sequence (Q96LB2 whole entry, looked up): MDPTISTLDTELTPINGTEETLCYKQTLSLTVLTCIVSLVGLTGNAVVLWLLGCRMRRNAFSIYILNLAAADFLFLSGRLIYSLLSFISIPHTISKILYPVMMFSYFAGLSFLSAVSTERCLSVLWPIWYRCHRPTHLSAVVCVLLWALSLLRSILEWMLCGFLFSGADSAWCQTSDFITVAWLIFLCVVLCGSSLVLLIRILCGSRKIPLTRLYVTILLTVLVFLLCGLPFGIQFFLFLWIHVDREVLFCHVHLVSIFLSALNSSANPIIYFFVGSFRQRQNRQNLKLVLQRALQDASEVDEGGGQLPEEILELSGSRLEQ
RGS4 block = inhibitors of human RGS4 | P49798 | HEK293 M3R/RGS4 inducible, Fluo-4 calcium flux; hits give high values; triggered by carbachol at its EC20 | B-score at 10 µM | 0.45% of 310,000 active;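 active = B-score, a plate-corrected calcium signal, over three deviations above library mean, with baseline fluorescence within five deviations of library mean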;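 note: RGS4 expression induced by doxycycline in cells with stable M3 receptor; B-score is computed from the integrated fluorescence ratio over baseline after carbachol; higher B-score means a larger calcium signal and so more RGS4 inhibition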
Target sequence (P49798 whole entry, looked up): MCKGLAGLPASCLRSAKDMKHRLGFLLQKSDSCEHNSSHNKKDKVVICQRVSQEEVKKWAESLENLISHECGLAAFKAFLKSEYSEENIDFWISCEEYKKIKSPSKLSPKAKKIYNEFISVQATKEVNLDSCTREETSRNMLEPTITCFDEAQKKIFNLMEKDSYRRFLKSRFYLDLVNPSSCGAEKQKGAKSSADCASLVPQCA
MrgX1 agonist = activates human MrgX1 receptor signaling. MrgX1-HEK293 cells, Fluo-4 calcium fluorescence, agonist mode; hits give high values. B-score at 10 µM. 0.44% of 310,000 active. AID 588627;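 active = calcium response B-score plate-corrected fluorescence ratio at least 3 library SD, with starting fluorescence B-score inside 5 SD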
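Material: MrgX1-expressing HEK293 cells / Dosing: compound as first of three additions / Incubation: overnight seeding, then 1 h dark dye loading / Signal: Fluo-4 NW calcium fluorescence / Evaluation: B-scored fluorescence response ratio / Benchmarks: positive and negative control wells on each plate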
MrgX1 antag = blocks BAM8-22 activation of human MrgX1 receptor; AID 588676; MRGX1-HEK293 calcium flux, Fluo-4, BAM8-22 antagonism; hits give low values; B-score at 10 µM; Q96LB2; 1.3% of 310,000 active;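 active = calcium-response B-score plate-corrected more than 3 library SD below zero, starting fluorescence within 5 deviations, no agonist response on first addition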;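 note: peak minus trough fluorescence over baseline after final BAM8-22 challenge near maximal dose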
* marks the source's active call; other numbers are inactive results; i = inactive; / = not tested or not shown.

SMILES	RGS4 pot	MrgX1 allo act	RGS4 block	MrgX1 agonist	MrgX1 antag
S=C(NCc1ccc(Cl)cc1)NCc1ccco1	i	i	i	i	i
Cc1cc(C)c2sc(N(CCCN(C)C)C(=O)c3ccc(S(=O)(=O)N(C)C4CCCCC4)cc3)nc2c1	-7.96*	i	i	i	i
COc1ccc2c(c1OC)C(=O)OC2n1c(O)c(N=NC(C)=O)c2ccccc21 (configuration not stated)	i	i	i	i	i
COc1cccc(C(=O)c2c(C)c(CCC#N)n3ccccc23)c1	i	i	i	i	i
CCOC(=O)c1sc2nc(CSc3ccccc3)nc(N3CCC(C(N)=O)CC3)c2c1C	i	i	i	i	i
O=C(NCCc1cccc(C(F)(F)F)c1)C1CCC(=O)N(C2CC2)C1 (configuration not stated)	i	i	i	i	i
CCOC(=O)C1(Cc2ccc(Cl)cc2)CCN(C(=O)c2cscn2)CC1	i	i	i	i	i
CCOc1ccc(S(=O)(=O)N2CC(=O)Nc3ccccc32)cc1	i	i	i	i	i
O=C(/C=C/c1ccc(OC2CSC2)cc1)c1ccccc1	-7.53*	i	i	i	i
Cc1cc2oc(=O)cc(CN3CCCCC3)c2cc1C(C)C	i	i	i	50.9*	i
Cc1c(OCC(=O)N2C[C@H]3C[C@@H](C2)c2cccc(=O)n2C3)ccc2c3c(c(=O)oc12)CCCC3	-7.09*	i	i	i	i
COc1ccc(/C=c2\s/c(=C/C(=O)c3ccc(C)cc3)[nH]c2=O)cc1OC	i	i	i	28.6*	i
O=C(Nc1ccccc1C(=O)O)c1ccc(NC(=O)c2ccc(Br)o2)cc1	i	i	i	i	i
N#Cc1c(-c2ccccc2Cl)cc(-c2ccccc2)nc1Br	-7.34*	i	i	i	i
O=S(=O)(Nc1ccccn1)c1cccs1	i	i	i	i	i
CCn1c(N2CCN(Cc3ccc([N+](=O)[O-])cc3)CC2)nc2ccccc21	i	i	i	i	i
Cc1cc(C)c2nc(C)cc(N/N=C/c3ccc(O)cc3)c2c1	-7.42*	i	i	i	i
CC(C)OC(=O)/C(C#N)=C/c1c[nH]c2ccccc12	i	i	i	i	i
CCOc1ccc(S(=O)(=O)N(CC)CC(=O)N2CCOCC2)cc1C	i	i	i	i	i
CCNC(=S)Nc1ccc(Cl)c([N+](=O)[O-])c1	i	i	i	i	-5.77*
COC(=O)c1ccc(/C(O)=C(\C#N)c2nc3ccccc3s2)cc1	i	i	i	28.1*	i
O=C1CSC(c2ccc([N+](=O)[O-])cc2)N1c1ccc(O)cc1 (configuration not stated)	i	i	i	i	i
CCOC(=O)C1CCN(C(=O)COC(=O)CSc2ccc(C(N)=O)cc2[N+](=O)[O-])CC1	i	i	i	i	i
COc1ccc(C(=O)c2ccc(Cl)c([N+](=O)[O-])c2)cc1	i	7*	i	i	i
CCCc1nc(SCC(=O)N2CCC(Cc3ccccc3)CC2)c2c(=O)n(C)c(=O)n(C)c2n1	-7.33*	i	i	i	i
SMILES	RGS4 pot	MrgX1 allo act	RGS4 block	MrgX1 agonist	MrgX1 antag
Nc1ccc(N)c(C(=O)O)c1	i	i	i	i	-5.65*
CCc1ccc(-c2cc(C(=O)N3N=C(C(F)F)CC3(O)C(F)F)c3ccccc3n2)cc1 (configuration not stated)	-7.18*	i	i	i	i
CCN(C(=O)c1cccc(Br)c1)C1CCS(=O)(=O)C1 (configuration not stated)	i	i	i	i	i
CCOC(=O)N1CCN(Cc2cc(=O)oc3ccc(Cl)cc23)CC1	i	i	i	i	i
COC(=O)c1ccc2c(c1)C(C)(C)C(/C=C/c1ccc(OC)c(OC)c1OC)=[N+]2C	i	i	i	i	-6.53*
COC(=O)c1cc(NC(=S)N2CCN(C(=O)C3CCCO3)CC2)cc(C(=O)OC)c1 (configuration not stated)	i	i	i	i	i
COc1cc([N+](=O)[O-])ccc1NC(=O)CN1CCN(C(=O)c2ccco2)CC1	i	i	i	i	-4.74*
COc1cccc(CN2CCN(C(=O)c3cc(-c4ccncc4)nc4ccc(C)cc34)CC2)c1	-7*	i	i	i	i
O=C(CC(Nc1ccc(F)cc1)c1ccccc1)c1ccccc1 (configuration not stated)	i	i	i	i	i
CC(=O)Nc1sc(/C(C#N)=C/c2ccc(Cl)c(Cl)c2)nc1-c1ccc(C)cc1	-8.86*	/	i	/	/
C=CCSc1nnc(C)c(/C=C/Nc2ccc(Cl)cc2)n1	-7.46*	i	i	i	i
COC(=O)c1c(NC(=S)Nc2ccc(F)cc2[N+](=O)[O-])sc2c1CCCCC2	i	8.86*	i	i	i
CCOC(=O)Nc1ccc2c(COC(=O)c3ccccc3O)cc(=O)oc2c1	i	i	i	i	i
Nc1c(C(=O)N/N=C/c2cccnc2)oc2nc(-c3ccccc3)cc(-c3ccco3)c12	-8.94*	i	i	i	-6.24*
O=C(O)CCc1ccc(-c2ccccc2)n1CC(=O)O	i	i	i	i	i
Cc1ccc(-c2nc(CN(C)Cc3cccc4cnccc34)c(C)o2)s1	i	i	i	27.8*	i
Cn1nc(C(F)(F)F)c(-c2ccc(F)cc2)c1NC(=O)Nc1ccc(F)cc1	i	i	i	i	-5.36*
CCc1sc(N(C(=O)Cc2ccccc2)c2ccccc2)nc1-c1ccccc1	i	i	i	i	i
CCOc1ncccc1C(=O)OCC(=O)Nc1cccc(S(N)(=O)=O)c1	i	i	i	i	i
O=C1C(Cl)=C(N2CCCCCC2)C(=O)N1c1ccccc1	-7.41*	i	i	i	i
CCOc1cc(N2CCOCC2)c(OCC)cc1NC(=O)CN1C(=O)NC(C)(C2CC2)C1=O (configuration not stated)	i	i	i	i	-4.75*
C[n+]1c2n(c3ccccc31)N=C(c1ccc(-c3ccccc3)cc1)CS2	i	i	i	i	-6.5*
COc1cccc(CN2CCCN(S(=O)(=O)c3ccc(Br)cc3)CC2)c1	i	i	i	i	i
CCCCCOc1ccc(C(=O)CCC(=O)N2CCCC2)cc1	i	i	i	i	i
